pIC50: −log10 of the molar value. The source made the active and inactive calls. No cut-off for these calls is given here.
Columns and labels:
RAW264.7 [1] = test: Antiinflammatory activity against mouse RAW264.7 cells assessed as inhibition of LPS-induced PGE2 production at 5 uM administered 1 hr prior to LPS-challenge measured after 24 hrs by EIA; assay type: functional
Summary of the method: (§1)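 Single-concentration PGE₂ assay in LPS-stimulated RAW 264.7 cells: test compounds at 5 µM, reference NS398 at 3 µM. PGE₂ in culture media was quantified by EIA. Values are means ± SD of three independent experiments.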

RAW264.7 [2] = test: Antiinflammatory activity against mouse RAW264.7 cells assessed as inhibition of LPS-induced NO production at 5 uM after 24 hrs by Griess assay; assay type: functional
Summary of the method: (§2)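 Single-concentration NO assay: test compounds at 5 µM, reference L-NIL at 20 µM, in LPS-stimulated RAW 264.7 cells. Nitrite in the medium was measured by Griess reaction (A540). Values are means ± SD of three independent experiments.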

RAW264.7 [3] = test: Cytotoxicity against mouse RAW264.7 cells after 24 hrs by MTT assay; assay type: cell-based; conditions: RAW264.7, 24 h
Summary of the method: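 Cells were seeded at 10⁵/well and exposed to various concentrations of compound for 24 h. Viability was read by colorimetric MTT assay.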

RAW264.7 [4] = test: Antiinflammatory activity against mouse RAW264.7 cells assessed as inhibition of LPS-induced PGE2 production administered 1 hr prior to LPS-challenge measured after 24 hrs by EIA; assay type: functional, cell-based
Summary of the method: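 Cells were pretreated for 1 h with compound at 0.1, 1, 10, 100 or 1000 nM, then given LPS (10 ng/mL) for 24 h. PGE₂ in culture media was quantified by EIA kit. Values are means ± SD of three independent experiments; ANOVA with Dunnett's post hoc test.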

RAW264.7 [5] = test: Ratio of NS398 IC50 to compound IC50 for mouse RAW264.7 cells; assay type: functional
RAW264.7 [6] = test: Antiinflammatory activity against mouse RAW264.7 cells assessed as inhibition of LPS-induced NO production after 24 hrs by Griess assay; assay type: functional, cell-based; conditions: RAW264.7, 24 h
Summary of the method: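 Cells were plated at 4 × 10⁵/well in DMEM with 10% FBS at 37 °C, 5% CO₂. They were incubated 24 h with LPS (1 µg/mL) plus compound at 1.60–100 µM. Medium was mixed 1:1 with Griess reagent (sulfanilamide/naphthylethylenediamine in phosphoric acid) for 10 min at room temperature, then A540 was read against fresh medium blanks.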

RAW264.7 [7] = test: Antiinflammatory activity against mouse RAW264.7 cells assessed as inhibition of LPS-induced PGE2 production at 3 uM administered 1 hr prior to LPS-challenge measured after 24 hrs by EIA; assay type: functional, cell-based; summary of the method: as §1
RAW264.7 [8] = test: Antiinflammatory activity against mouse RAW264.7 cells assessed as inhibition of LPS-induced iNOS protein expression administered 1 hr prior to LPS-challenge measured after 24 hrs by SDS-PAGE analysis; assay type: functional, cell-based
Summary of the method: (§3)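 RAW 264.7 macrophages were pretreated for 1 h with or without 0.01, 0.1, 0.5, 1, 5 or 10 µM compound, then stimulated with LPS (10 ng/mL) for 24 h. Cell lysates were run on SDS–PAGE and transferred to PVDF. Blots were probed with iNOS and COX-2 antibodies, with β-actin as internal control.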

RAW264.7 [9] = test: Ratio of L-NIL IC50 to compound IC50 for mouse RAW264.7 cells; assay type: functional
[10] = biological target: T1, Nitric oxide synthase, inducible (Mus musculus) (UniProt P29477); test: Inhibition of LPS-induced iNOS activity in mouse RAW264.7 cells at 1 to 10 uM after 12 hrs
T1 sequence (whole entry): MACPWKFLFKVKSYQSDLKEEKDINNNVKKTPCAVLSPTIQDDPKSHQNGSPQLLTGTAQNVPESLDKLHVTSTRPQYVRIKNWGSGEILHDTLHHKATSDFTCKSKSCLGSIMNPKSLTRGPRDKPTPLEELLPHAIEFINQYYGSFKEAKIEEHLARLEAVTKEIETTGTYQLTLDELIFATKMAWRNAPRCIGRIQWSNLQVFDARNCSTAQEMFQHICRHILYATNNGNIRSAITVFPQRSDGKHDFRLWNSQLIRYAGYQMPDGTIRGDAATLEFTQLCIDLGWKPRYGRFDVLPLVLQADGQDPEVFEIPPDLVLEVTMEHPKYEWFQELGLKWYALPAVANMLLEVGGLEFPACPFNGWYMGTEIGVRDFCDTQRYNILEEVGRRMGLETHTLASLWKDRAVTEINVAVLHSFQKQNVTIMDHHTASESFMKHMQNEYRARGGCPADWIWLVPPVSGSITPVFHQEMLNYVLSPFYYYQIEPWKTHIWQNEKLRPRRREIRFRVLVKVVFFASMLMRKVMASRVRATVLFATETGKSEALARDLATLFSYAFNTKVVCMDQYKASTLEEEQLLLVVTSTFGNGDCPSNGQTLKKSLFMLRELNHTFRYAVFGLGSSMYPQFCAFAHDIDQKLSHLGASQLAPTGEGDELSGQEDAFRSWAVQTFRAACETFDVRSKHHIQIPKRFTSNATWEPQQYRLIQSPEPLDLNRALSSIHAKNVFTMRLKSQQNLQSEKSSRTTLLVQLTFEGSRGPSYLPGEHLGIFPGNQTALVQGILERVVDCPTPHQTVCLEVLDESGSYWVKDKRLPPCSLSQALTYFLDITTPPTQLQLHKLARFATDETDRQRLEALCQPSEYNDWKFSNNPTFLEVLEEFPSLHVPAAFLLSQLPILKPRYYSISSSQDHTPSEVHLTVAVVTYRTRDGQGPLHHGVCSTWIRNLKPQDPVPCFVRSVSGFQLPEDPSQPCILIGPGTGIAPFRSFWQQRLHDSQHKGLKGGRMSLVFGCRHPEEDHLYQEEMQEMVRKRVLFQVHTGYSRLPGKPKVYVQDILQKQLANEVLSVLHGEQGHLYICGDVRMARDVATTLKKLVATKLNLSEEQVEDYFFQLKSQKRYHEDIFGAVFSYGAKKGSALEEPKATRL

[11] = biological target: T2, Prostaglandin G/H synthase 2 (Homo sapiens) (UniProt P35354); test: Inhibition of LPS-induced recombinant COX2 (unknown origin) activity expressed in mouse RAW264.7 cells at 0.1 to 5 uM after 10 mins; assay type: cell-based
T2 sequence (whole entry): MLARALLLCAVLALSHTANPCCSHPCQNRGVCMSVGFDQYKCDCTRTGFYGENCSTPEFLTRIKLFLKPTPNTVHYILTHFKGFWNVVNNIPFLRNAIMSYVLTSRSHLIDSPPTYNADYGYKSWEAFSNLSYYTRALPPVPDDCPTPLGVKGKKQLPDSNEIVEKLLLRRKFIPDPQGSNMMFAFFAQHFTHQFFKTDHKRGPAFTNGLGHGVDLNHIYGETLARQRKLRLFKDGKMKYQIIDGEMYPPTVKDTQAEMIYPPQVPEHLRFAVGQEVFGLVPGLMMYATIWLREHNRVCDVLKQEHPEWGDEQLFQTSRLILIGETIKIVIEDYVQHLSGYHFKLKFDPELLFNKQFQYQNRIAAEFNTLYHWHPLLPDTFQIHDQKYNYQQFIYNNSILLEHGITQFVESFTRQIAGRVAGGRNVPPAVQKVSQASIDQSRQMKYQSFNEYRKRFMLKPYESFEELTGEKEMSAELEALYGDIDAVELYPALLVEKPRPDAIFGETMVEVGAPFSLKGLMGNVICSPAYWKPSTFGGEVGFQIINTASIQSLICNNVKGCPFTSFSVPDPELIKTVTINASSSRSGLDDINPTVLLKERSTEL

RAW264.7 [12] = test: Antiinflammatory activity against mouse RAW264.7 cells assessed as inhibition of LPS-induced COX2 protein expression administered 1 hr prior to LPS-challenge measured after 24 hrs by SDS-PAGE analysis; assay type: functional, cell-based; summary of the method: as §3
RAW264.7 [13] = test: Antiinflammatory activity against mouse RAW264.7 cells assessed as inhibition of LPS-induced NO production at 20 uM after 24 hrs by Griess assay; assay type: functional; conditions: RAW264.7, 24 h; summary of the method: as §2
RAW264.7 [14] = test: Antiinflammatory activity against mouse RAW264.7 cells assessed as inhibition of LPS-induced NO production administered 1 hr prior to LPS-challenge measured after 24 hrs by Griess assay; assay type: functional, cell-based
Summary of the method: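 RAW 264.7 cells were grown in DMEM with 10% FBS, penicillin and streptomycin at 37 °C under 5% CO2, then plated at 4 × 10^5 cells/well. Culture medium was mixed 1:1 with Griess reagent (equal volumes of 1% sulfanilamide in 5% phosphoric acid and 0.1% naphthylethylenediamine·HCl) for 10 min at room temperature, and nitrite was read at 540 nm against fresh-medium blanks.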

Structure (SMILES)	inhibition (RAW264.7 [1])	inhibition (RAW264.7 [2])	pIC50 (RAW264.7 [3])	pIC50 (RAW264.7 [4])	other results
CCCS(=O)(=O)Oc1ccc2c3c(c(=O)oc2c1)CCCCC3	Active	Active	4.62	–	–
CCCS(=O)(=O)Oc1ccc2c3c(c(=O)oc2c1)CCCCCC3	Active	Active	5.04	8.40	Ratio IC50 (RAW264.7 [5]): 1.74; pIC50 (RAW264.7 [6]): 5.00
O=c1oc2cc(OS(=O)(=O)c3ccc(C(F)(F)F)cc3)ccc2c2c1CCCCCC2	–	Active	< 4.00	8.22	pIC50 (RAW264.7 [6]): 4.12
O=c1oc2cc(OS(=O)(=O)C3CC3)ccc2c2c1CCCCC2	Active	Active	4.69	–	–
CS(=O)(=O)Nc1ccc([N+](=O)[O-])cc1OC1CCCCC1 [NS-398]	–	–	–	8.15	inhibition (RAW264.7 [7]): Active
CCS(=O)(=O)Oc1ccc2c3c(c(=O)oc2c1)CCCCCC3	Active	Active	4.67	–	–
CS(=O)(=O)Oc1ccc2c3c(c(=O)oc2c1)CCCCC3	Active	Active	4.04	–	–
CS(=O)(=O)Oc1ccc2c3c(c(=O)oc2c1)CCCCCC3	Active	Active	4.61	–	–
O=c1oc2cc(OS(=O)(=O)c3ccccc3)ccc2c2c1CCCCC2	Active	Active	< 4.00	–	–
O=c1oc2cc(OS(=O)(=O)C3CC3)ccc2c2c1CCCCCC2	Active	Active	4.98	–	–
Cc1ccc(S(=O)(=O)Oc2ccc3c4c(c(=O)oc3c2)CCCCC4)cc1	Active	Active	< 4.00	–	–
O=c1oc2cc(OS(=O)(=O)c3ccc(C(F)(F)F)cc3)ccc2c2c1CCCCC2	–	–	< 4.00	8.19	inhibition (INH) (RAW264.7 [1]): 91.48%; inhibition (RAW264.7 [8]): Active; inhibition at 5 µM (RAW264.7 [2]; RAW264.7, 24 h): 65.8%; pIC50 (RAW264.7 [6]): 5.42; Ratio IC50 (RAW264.7 [9]): 5.24; inhibition [10]: inactive; inhibition [11]: Active; inhibition (RAW264.7 [12]): Dose-dependent effect
CCS(=O)(=O)Oc1ccc2c3c(c(=O)oc2c1)CCCCC3	Active	Active	4.63	–	–
O=c1oc2cc(OS(=O)(=O)c3ccccc3)ccc2c2c1CCCCCC2	–	Active	< 4.00	–	–
CC(=N)NCCCC[C@H](N)C(=O)O [L-NIL]	–	–	–	–	inhibition at 20 µM (RAW264.7 [13]): 50%; pIC50 (RAW264.7 [6]): 4.70
Cc1ccc(S(=O)(=O)Oc2ccc3c4c(c(=O)oc3c2)CCCCCC4)cc1	Active	Active	< 4.00	8.17	pIC50 (RAW264.7 [6]): 4.39
NS(=O)(=O)Oc1ccc2c3c(c(=O)oc2c1)CCCCC3 [IROSUSTAT]	–	–	–	7.09	inhibition (RAW264.7 [4]): Dose-dependent effect; pIC50 (RAW264.7 [14]): 4.07; inhibition (RAW264.7 [14]): Dose-dependent effect

Reference: ChEMBL document CHEMBL3102726, “Synthesis of tricyclic fused coumarin sulfonates and their inhibitory effects on LPS-induced nitric oxide and PGE2 productions in RAW 264.7 macrophages” (Bioorg Med Chem Lett, 2014)
